Assay [1] concerns the target BCL2L1/BAD (Homo sapiens, UniProt Q07817). The assay can be described thus: Inhibition of BAD/His-SUMO tagged BCL-XL (1 to 209 residues; missing 27 to 82 residues) (unknown origin) overexpressed in Escherichia coli BL21 protein-protein interaction by fluorescence anisotropy competition assay. A digest of the protocol:
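Final conditions: 200 nM BCL-xL, 50 nM tracer, 20 mM Tris, 150 mM NaCl, pH 7.6, 20 °C, with peptide titrated. Tracer Kd for BCL-xL was determined beforehand by direct titration (6 nM-125 μM protein).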
For orientation: In fluorescence polarisation assays a small probe gives low polarisation when free and higher when bound to something large.

Assay [2] addresses Induced myeloid leukemia cell differentiation protein Mcl-1/BH3-interacting domain death agonist (Homo sapiens) (UniProt Q07820+P55957). As to the kind of experiment: Inhibition of BID/MCL-1 interaction (unknown origin) by fluorescence anisotropy competition assay. It counts as protein assay.

Each structure is given as a SMILES string. Activity calls are given as the source filed them. No cut-off for these calls is given here. Where a SMILES comes first, the peptide text is derived from it.

Induced myeloid leukemia cell differentiation protein Mcl-1/BH3-interacting domain death agonist (Homo sapiens), sequence (P55957 whole entry, looked up, the tested form may be a part): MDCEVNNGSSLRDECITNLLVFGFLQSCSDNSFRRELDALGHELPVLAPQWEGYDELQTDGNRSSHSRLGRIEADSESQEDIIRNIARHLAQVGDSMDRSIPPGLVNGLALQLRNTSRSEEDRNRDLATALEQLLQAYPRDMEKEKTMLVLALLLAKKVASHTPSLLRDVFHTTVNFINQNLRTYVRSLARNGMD
Induced myeloid leukemia cell differentiation protein Mcl-1/BH3-interacting domain death agonist (Homo sapiens), sequence (Q07820 whole entry, looked up, the tested form may be a part): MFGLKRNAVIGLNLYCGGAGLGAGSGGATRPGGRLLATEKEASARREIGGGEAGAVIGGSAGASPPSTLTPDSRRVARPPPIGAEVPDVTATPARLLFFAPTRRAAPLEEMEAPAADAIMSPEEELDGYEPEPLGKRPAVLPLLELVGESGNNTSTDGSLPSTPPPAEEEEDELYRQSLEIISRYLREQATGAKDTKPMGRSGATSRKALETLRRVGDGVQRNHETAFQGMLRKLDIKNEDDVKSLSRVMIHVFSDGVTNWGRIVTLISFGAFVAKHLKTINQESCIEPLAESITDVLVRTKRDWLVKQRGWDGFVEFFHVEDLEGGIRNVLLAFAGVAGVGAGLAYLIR
BCL2L1/BAD, sequence (Q92934 whole entry, the tested form may be a part): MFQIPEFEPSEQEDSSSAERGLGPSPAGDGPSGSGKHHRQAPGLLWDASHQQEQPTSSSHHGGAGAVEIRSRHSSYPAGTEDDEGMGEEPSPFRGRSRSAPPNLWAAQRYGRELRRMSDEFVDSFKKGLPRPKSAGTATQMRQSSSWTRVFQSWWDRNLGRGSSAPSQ
BCL2L1/BAD, sequence (Q07817 whole entry, the tested form may be a part): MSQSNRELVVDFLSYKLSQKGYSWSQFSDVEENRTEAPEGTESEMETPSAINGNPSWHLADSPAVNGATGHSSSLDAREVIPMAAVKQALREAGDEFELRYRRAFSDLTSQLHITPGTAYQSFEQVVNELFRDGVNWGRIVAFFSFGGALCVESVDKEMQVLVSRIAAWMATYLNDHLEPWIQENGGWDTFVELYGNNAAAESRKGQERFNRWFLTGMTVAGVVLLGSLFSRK

By IC50 is commonly meant the concentration that inhibits the measured activity by half. A lower IC50 goes with higher potency. `CSCC[C@@H]1NC(=O)[C@@H](NC(=O)[C@H](CCCNC(=N)N)NC(=O)[C@H](CC(C)C)NC(=O)[C@H](CCC(=O)O)NC(=O)[C@H](CCCNC(=N)N)NC(=O)CNC(=O)[C@H](Cc2ccc(O)cc2)NC(=O)[C@H](CCCNC(=N)N)NC(C)=O)CS2=S(C[C@@H](C(=O)N[C@@H](Cc3ccccc3)C(=O)N[C@H](C(=O)N[C@@H](CC(=O)O)C(=O)N[C@@H](CO)C(=O)N[C@@H](Cc3ccccc3)C(=O)N[C@@H](CCCCN)C(=O)N[C@@H](CCCCN)C(N)=O)C(C)C)NC(=O)[C@H](CC(=O)O)NC(=O)[C@H](CO)NC1=O)C(=O)NC2=O` (stereo partly specified) showed an IC50 in assay [1] of 2.4 µM. The inhibition entry in assay [2] is “inactive”.

Consider `CSCC[C@H](NC(=O)[C@H](CS)NC(=O)[C@H](CCCNC(=N)N)NC(=O)[C@H](CC(C)C)NC(=O)[C@H](CCC(=O)O)NC(=O)[C@H](CCCNC(=N)N)NC(=O)CNC(=O)[C@H](Cc1ccc(O)cc1)NC(=O)[C@H](CCCNC(=N)N)NC(C)=O)C(=O)N[C@@H](CO)C(=O)N[C@@H](CC(=O)O)C(=O)N[C@@H](CS)C(=O)N[C@@H](Cc1ccccc1)C(=O)N[C@H](C(=O)N[C@@H](CC(=O)O)C(=O)N[C@@H](CO)C(=O)N[C@@H](Cc1ccccc1)C(=O)N[C@@H](CCCCN)C(=O)N[C@@H](CCCCN)C(N)=O)C(C)C` (Ac-RYGRELRCMSDCFVDSFKK-NH2), for which the IC50 in assay [1] amounted to 6.9 µM. The inhibition entry in assay [2] was “inactive”.

Turning to `CSCC[C@H](NC(=O)[C@H](CCCNC(=N)N)NC(=O)[C@H](CCCNC(=N)N)NC(=O)[C@H](CC(C)C)NC(=O)[C@H](CCC(=O)O)NC(=O)[C@H](CCCNC(=N)N)NC(=O)CNC(=O)[C@H](Cc1ccc(O)cc1)NC(=O)[C@H](CCCNC(=N)N)NC(C)=O)C(=O)N[C@@H](CO)C(=O)N[C@@H](CC(=O)O)C(=O)N[C@@H](CCC(=O)O)C(=O)N[C@@H](Cc1ccccc1)C(=O)N[C@H](C(=O)N[C@@H](CC(=O)O)C(=O)N[C@@H](CO)C(=O)N[C@@H](Cc1ccccc1)C(=O)N[C@@H](CCCCN)C(=O)N[C@@H](CCCCN)C(N)=O)C(C)C` (Ac-RYGRELRRMSDEFVDSFKK-NH2), the IC50 in assay [1] was 3.6 µM. The inhibition entry in assay [2] is “inactive”.

(Values after ChEMBL document CHEMBL5344414, “Maleimide constrained BAD BH3 domain peptides as BCL-xL Inhibitors: A versatile approach to rapidly identify sites compatible with peptide constraining” (Bioorg Med Chem Lett, 2023).)
